Test results published in publication PMC5743405 (International Journal of Oncology, 2017).
Like-named read-outs stand apart in the source and are kept apart here.

Key:
HCRTR2 = experiment: PathHunter β-arrestin; format: cell-based; conditions: antagonist mode, 6 μM
Procedure, shortened: (§1)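 Vendor-run (DiscoveRx) PathHunter enzyme fragment complementation. β-Arrestin carries the EA fragment and the receptor carries ED; recruitment restores β-gal activity, read by chemiluminescence (RLU). Agonist % activity = vehicle-subtracted RLU relative to max control ligand (gpcrMAX) or to vehicle (orphanMAX). Antagonist % inhibition = 100% × (1 − vehicle-subtracted sample RLU / vehicle-subtracted EC80 agonist control RLU).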

FPRL1 = experiment: PathHunter β-arrestin; format: cell-based; conditions: antagonist mode, 6 μM
Procedure, shortened: (§2)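 Engineered cells express the receptor fused to one β-galactosidase fragment (ED) and β-arrestin fused to the complementing fragment (EA). Receptor activation recruits β-arrestin, which restores enzyme activity, and this is read by chemiluminescence (RLU). Agonist % activity is 100% × (test − vehicle)/(maximal control ligand − vehicle). Antagonist mode is challenged with an EC80 control agonist, and % inhibition is 100% × (1 − (test − vehicle)/(EC80 − vehicle)). Hits require >30% activity or >35% inhibition, plus a 3×SD RLU margin.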

TLR8 = experiment: western blot, JJ012 cells; format: cell-based, human; conditions: vs untreated control, overnight incubation
c-Myc = experiment: RT2 qPCR primer assay, JJ012 cells; format: cell-based, human
Procedure, shortened: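 RNA extracted from treated and control JJ012 cells, checked by spectrophotometry and reverse transcribed. SYBR Green qPCR with custom primer assays on three samples in technical triplicates. Ct normalized to the average of GAPDH and ACTB. Fold change vs control by 2^−ΔΔCt, shown as a heat map of average Ct.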

CCR10 = experiment: PathHunter β-arrestin; format: cell-based; conditions: antagonist mode, 6 μM
Procedure, shortened: (§3)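 β-Arrestin recruitment assay: the enzyme acceptor is fused to β-arrestin and the ED fragment to the GPCR. Recruitment restores β-galactosidase, read by chemiluminescence. % activity = 100% × (test − vehicle)/(max control ligand − vehicle). % inhibition = 100% × (1 − (test − vehicle)/(EC80 control − vehicle)). An agonist hit needs >30% activity and RLU > baseline + 3×SD. An antagonist hit needs >35% inhibition and RLU < EC80 RLU − 3×SD.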

GPCR receptors = experiment: PathHunter β-arrestin gpcrMAX panel, agonist mode; format: cell-based; conditions: summary of Table I
Procedure, shortened: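 β-Arrestin fused to the EA fragment and GPCR fused to the ED fragment; recruitment restores β-galactosidase, read by chemiluminescence. % agonist = 100 × (mean test − mean vehicle)/(mean max control ligand − mean vehicle). Hit requires >30% activity and mean RLU above baseline + 3 × baseline SD.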

TLR10 = experiment: western blot, JJ012 cells; format: cell-based, human; conditions: vs untreated control, overnight incubation
TSHR(L) = experiment: PathHunter β-arrestin; format: cell-based; conditions: antagonist mode, 6 μM
PTHR1 = experiment: PathHunter β-arrestin; format: cell-based; conditions: 6 μM
Procedure, shortened: (§4)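 β-Arrestin recruitment to GPCR read by β-galactosidase fragment complementation and chemiluminescence. Agonist: % = 100 × (test − vehicle)/(max control ligand − vehicle), hit at >30% and RLU > baseline + 3 SD. Antagonist, against EC80 agonist: % inhibition = 100 × (1 − (test − vehicle)/(EC80 − vehicle)), hit at >35% and RLU < EC80 − 3 SD.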

CNR2 = experiment: PathHunter β-arrestin; format: cell-based; conditions: 6 μM
Procedure, shortened: as §2

CMKLR1 = experiment: PathHunter β-arrestin; format: cell-based; conditions: antagonist mode, 6 μM
Procedure, shortened: as §2

P2RY11 = experiment: PathHunter β-arrestin; format: cell-based; conditions: 6 μM
Procedure, shortened: as §4

BDKRB1 = experiment: PathHunter β-arrestin; format: cell-based; conditions: 6 μM
Procedure, shortened: as §3

ADRA2C = experiment: PathHunter β-arrestin; format: cell-based; conditions: antagonist mode, 6 μM
Procedure, shortened: as §3

CXCR3 = experiment: PathHunter β-arrestin; format: cell-based; conditions: 6 μM
Procedure, shortened: as §2

HRH3 = experiment: PathHunter β-arrestin; format: cell-based; conditions: 6 μM
Procedure, shortened: as §1

HRH1 = experiment: PathHunter β-arrestin; format: cell-based; conditions: agonist mode, 6 μM
Procedure, shortened: as §1

TLR4 = experiment: western blot, JJ012 cells; format: cell-based, human; conditions: vs untreated control, overnight incubation
HTR1E = experiment: PathHunter β-arrestin; format: cell-based; conditions: 6 μM
Procedure, shortened: as §1

[1] = system: chondrosarcoma cell growth; conditions: cited from earlier work
TACR3 = experiment: PathHunter β-arrestin; format: cell-based; conditions: antagonist mode, 6 μM
PTGIR = experiment: PathHunter β-arrestin; format: cell-based; conditions: 6 μM
Procedure, shortened: as §4

OPRD1 = experiment: PathHunter β-arrestin; format: cell-based; conditions: antagonist mode, 6 μM
Procedure, shortened: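 GPCR-ED fusion and β-arrestin-EA fusion; arrestin recruitment restores β-galactosidase, read by chemiluminescence. Antagonist mode uses EC80 agonist challenge. % inhibition = 100 × (1 − (test − vehicle RLU)/(EC80 control − vehicle RLU)). Hit requires >35% inhibition and mean RLU below EC80 RLU − 3 × EC80 SD.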

CCR2 = experiment: PathHunter β-arrestin; format: cell-based; conditions: antagonist mode, 6 μM
Procedure, shortened: as §3

TLR1 = experiment: RT2 qPCR primer assay, JJ012 cells; format: cell-based, human
Procedure, shortened: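 RNA was extracted, checked by spectrophotometry and reverse-transcribed. Custom RT2 SYBR-Green primer assays were run on three samples in technical triplicate. Ct was normalised to mean GAPDH/ACTB, ΔΔCt taken versus control, and fold change = 2^−ΔΔCt.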

VIPR1 = experiment: PathHunter β-arrestin; format: cell-based; conditions: antagonist mode, 6 μM
PTHR2 = experiment: PathHunter β-arrestin; format: cell-based; conditions: antagonist mode, 6 μM
CRTH2 = experiment: PathHunter β-arrestin; format: cell-based; conditions: antagonist mode, 6 μM
Procedure, shortened: as §2

TLR5 = experiment: western blot, JJ012 cells; format: cell-based, human; conditions: vs untreated control, overnight incubation

Proline rich polypeptide 1 [PRP-1]
% Inhibition (HCRTR2): −1%
% Inhibition (FPRL1): −2%
protein expression (TLR8): no indication of PRP-1 effect
gene expression (c-Myc; 10 μg/ml PRP-1, heat map, technical triplicates): went down drastically
c-Myc gene expression, dose response (c-Myc; qRT-PCR, 1 and 10 μg/ml): downregulation of its gene expression in dose-response manner
% Inhibition (CCR10): −3%
GPCR coupling, agonist mode (GPCR receptors): no indication that PRP-1 was G protein coupled
protein expression (TLR10): no indication of PRP-1 effect
% Inhibition (TSHR(L)): −4%
% Activity (PTHR1; agonist mode): 1%
% Inhibition (PTHR1; antagonist mode): −2%
% Activity (CNR2; agonist mode): −2%
% Inhibition (CNR2; antagonist mode): 5%
% Inhibition (CMKLR1): −2%
% Activity (P2RY11; agonist mode): 1%
% Inhibition (P2RY11; antagonist mode): −12%
% Activity (BDKRB1; agonist mode): 1%
% Inhibition (BDKRB1; antagonist mode): −8%
% Inhibition (ADRA2C): −4%
% Activity (CXCR3; agonist mode): 1%
% Inhibition (CXCR3; antagonist mode): −1%
% Activity (HRH3; agonist mode): 2%
% Inhibition (HRH3; antagonist mode): −6%
% Activity (HRH1): 1%
protein expression (TLR4): PRP-1 did not have any effect
% Activity (HTR1E; agonist mode): 3%
% Inhibition (HTR1E; antagonist mode): 5%
inhibition of chondrosarcoma cell growth ([1]; ref [4],[5]): 80–90%
inhibition of chondrosarcoma cell growth ([1]; ref [4],[6]): > 80%
% Inhibition (TACR3): −1%
% Activity (PTGIR; agonist mode): 1%
% Inhibition (PTGIR; antagonist mode): −2%
% Inhibition (OPRD1): −2%
% Inhibition (CCR2): −3%
gene expression (TLR1; 10 μg/ml PRP-1, heat map, average Ct, technical triplicates): well expressed
fold change (∆Ct) (TLR1; qRT-PCR): did not report significant fold change
% Inhibition (VIPR1): −9%
% Inhibition (PTHR2): −1%
% Inhibition (CRTH2): −8%
protein expression (TLR5): PRP-1 did not have any effect
